In paper PMC10433355 (ACS Omega, 2023):
“And” between values parts separate entries of the source, which are not always exact repeats. Equal values may be shown once.

Tests used:
B16F1 = assay: MTS assay, melanoma B16F1; type: cell-based; conditions: Mus musculus, B16-F1, 72 h, read-out: IC50 B16F1
In short: (§1)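 Cells grown in RPMI 1640 with 10% FBS, 1% penicillin/streptomycin and 1% L-glutamine, trypsinised and counted by hemocytometer. Seeded at 1 × 10^3 cells/well and left 24 h at 37 °C. Test compound added at 300, 100, 50 and 10 µM for 72 h at 37 °C, then removed. […] Triplicate, mean ± SD.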

human recombinant COX-2 = target: T1, human recombinant COX-2 (Homo sapiens, UniProt P35354); assay: In vitro COX-2 inhibition assay; type: biochemical; conditions: for SI (selectivity index / selectivity ratio): IC50 COX-1 divided by IC50 COX-2; for IC50: IC50 COX-2
T1 sequence (P35354 18-604): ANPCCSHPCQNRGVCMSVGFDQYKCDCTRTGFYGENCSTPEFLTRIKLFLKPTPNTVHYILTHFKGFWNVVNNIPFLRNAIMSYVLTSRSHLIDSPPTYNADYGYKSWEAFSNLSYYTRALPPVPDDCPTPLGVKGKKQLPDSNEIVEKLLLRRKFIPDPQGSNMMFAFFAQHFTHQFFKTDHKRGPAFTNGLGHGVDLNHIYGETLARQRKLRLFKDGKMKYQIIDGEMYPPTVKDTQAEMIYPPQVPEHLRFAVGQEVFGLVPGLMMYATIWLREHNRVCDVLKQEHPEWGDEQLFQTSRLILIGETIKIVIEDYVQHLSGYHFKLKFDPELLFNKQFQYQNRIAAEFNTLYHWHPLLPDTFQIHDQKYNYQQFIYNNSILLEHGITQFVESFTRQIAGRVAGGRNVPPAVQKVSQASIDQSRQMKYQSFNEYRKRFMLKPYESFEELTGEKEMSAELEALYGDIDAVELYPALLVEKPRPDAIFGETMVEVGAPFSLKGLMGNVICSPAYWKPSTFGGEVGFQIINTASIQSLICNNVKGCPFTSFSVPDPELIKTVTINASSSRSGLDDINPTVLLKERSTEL

MCF-7 = assay: MTS assay, breast carcinoma MCF-7; type: cell-based; conditions: Homo sapiens, MCF7, 72 h, read-out: IC50 MCF-7
In short: as §1

HeLa = assay: MTS assay, cervical adenocarcinoma HeLa; type: cell-based; conditions: Homo sapiens, 72 h, read-out: IC50 HeLa
In short: as §1

COX-1 = target: T2, COX-1 (Ovis aries, UniProt P05979); assay: In vitro COX-1 inhibition assay; type: biochemical, ovine
T2 sequence (P05979 25-600): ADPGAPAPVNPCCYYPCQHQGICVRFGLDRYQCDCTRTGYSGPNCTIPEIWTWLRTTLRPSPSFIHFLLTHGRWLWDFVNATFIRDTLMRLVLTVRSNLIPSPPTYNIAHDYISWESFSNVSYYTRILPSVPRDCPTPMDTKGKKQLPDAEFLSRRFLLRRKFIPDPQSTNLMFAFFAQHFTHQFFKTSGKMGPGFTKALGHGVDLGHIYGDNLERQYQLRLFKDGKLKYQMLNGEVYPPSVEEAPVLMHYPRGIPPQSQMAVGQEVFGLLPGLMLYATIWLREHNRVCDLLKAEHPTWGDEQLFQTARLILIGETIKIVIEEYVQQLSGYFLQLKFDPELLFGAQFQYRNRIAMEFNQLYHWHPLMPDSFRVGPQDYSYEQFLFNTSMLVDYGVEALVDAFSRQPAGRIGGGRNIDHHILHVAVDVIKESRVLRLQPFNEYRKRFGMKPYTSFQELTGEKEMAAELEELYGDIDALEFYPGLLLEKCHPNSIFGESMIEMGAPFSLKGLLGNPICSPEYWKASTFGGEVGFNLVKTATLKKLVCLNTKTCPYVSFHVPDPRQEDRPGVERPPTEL

HepG2 = assay: MTS assay, hepatocellular carcinoma HepG2; type: cell-based; conditions: Homo sapiens, HepG2, 72 h, read-out: IC50 HepG2
In short: as §1

COLO205 = assay: MTS assay, colon adenocarcinoma COLO205; type: cell-based; conditions: Homo sapiens, COLO 205, 72 h, read-out: IC50 COLO205
In short: as §1

CaCo-2 = assay: MTS assay, colorectal adenocarcinoma Caco-2; type: cell-based; conditions: Homo sapiens, Caco-2, 72 h, read-out: IC50 CaCo-2
In short: as §1

[1] = MTS cytotoxicity assay, normal cell line LX-2; type: cell-based; conditions: human, LX-2 cells (normal cell line), CC50 LX-2, normal cell line
In short: (§2)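 LX-2 cells seeded at 1 × 10^3 cells/well and left 24 h at 37 °C. Exposed to test compound at 300, 100, 50 and 10 µM for 72 h at 37 °C, with 5-FU as positive control. […] Triplicate, mean ± SD.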

Hep3B = assay: MTS assay, hepatocellular carcinoma Hep3B; type: cell-based; conditions: Homo sapiens, 72 h, read-out: IC50 Hep3B
In short: as §1

Hek293t cells = assay: MTS cytotoxicity assay, normal cell line Hek293t; type: cell-based; conditions: read-out: CC50 Hek293t, 72 h
In short: as §1

LX-2 cells = assay: MTS cytotoxicity assay, normal cell line LX-2; type: cell-based; conditions: read-out: CC50 LX-2, normal cell line
In short: as §2

## COc1cccc(-c2nc(C)c(C(=O)Nc3cc(OC)c(OC)c(OC)c3)s2)c1 [2a, 2-(3-Methoxyphenyl)-4-methyl-N-(3,4,5-trimethoxyphenyl)thiazole-5-carboxamide]
B16F1
  IC50: > 300 µM
Human recombinant COX-2
  SI (selectivity index / selectivity ratio): 2.766 and 2.76
  IC50: 0.95 µM and 0.958 µM
MCF-7
  IC50: > 300 µM
HeLa
  IC50: > 300 µM
COX-1
  IC50: 2.65 ± 0.78 µM
HepG2
  IC50: 60.8 ± 2.76 µM
COLO205
  IC50: > 300 µM
CaCo-2
  IC50: > 300 µM
[1]
  CC50 at 72 h: > 300 µM
Hep3B
  IC50: > 300 µM

## COc1cccc(-c2nc(C)c(C(=O)Nc3ccc(C(C)(C)C)cc3)s2)c1 [2b, N-(4-(tert-Butyl)phenyl)-2-(3-methoxyphenyl)-4-methylthiazole-5-carboxamide]
B16F1
  IC50: 74.2 ± 2.44 µM
Human recombinant COX-2
  SI (selectivity index / selectivity ratio): 1.251
  IC50: 0.19 µM and 0.191 µM
MCF-7
  IC50: > 300 µM
HeLa
  IC50: > 300 µM
COX-1
  IC50: 0.239 ± 0.18 µM
HepG2
  IC50: > 300 µM
Hek293t cells
  CC50: 117 ± 2.05 µM
COLO205
  IC50: 30.8 ± 0.49 µM
CaCo-2
  IC50: > 300 µM
[1]
  CC50 at 72 h: 203.7 ± 1.89 µM
Hep3B
  IC50: > 300 µM

## COc1cccc(-c2nc(C)c(C(=O)Nc3ccc(OC)c(OC)c3)s2)c1 [2c, N-(3,4-Dimethoxyphenyl)-2-(3-methoxyphenyl)-4-methylthiazole-5-carboxamide]
B16F1
  IC50: > 300 µM
Human recombinant COX-2
  SI (selectivity index / selectivity ratio): 0.095
  IC50: 2.91 ± 1.08 µM
MCF-7
  IC50: > 300 µM
HeLa
  IC50: > 300 µM
COX-1
  IC50: 0.278 ± 0.02 µM
HepG2
  IC50: > 300 µM
COLO205
  IC50: > 300 µM
CaCo-2
  IC50: > 300 µM
[1]
  CC50 at 72 h: > 300 µM
Hep3B
  IC50: > 300 µM

## COc1cc(NC(=O)c2sc(-c3cccc(OC)c3)nc2C)cc(OC)c1 [2d, N-(3,5-Dimethoxyphenyl)-2-(3-methoxyphenyl)-4-methylthiazole-5-carboxamide]
B16F1
  IC50: > 300 µM
Human recombinant COX-2
  SI (selectivity index / selectivity ratio): 0.685
  IC50: 2.3 ± 0.25 µM
MCF-7
  IC50: 144 ± 2.03 µM
HeLa
  IC50: > 300 µM
COX-1
  IC50: 1.57 ± 0.8 µM
HepG2
  IC50: > 300 µM
COLO205
  IC50: > 300 µM
CaCo-2
  IC50: > 300 µM
[1]
  CC50 at 72 h: > 300 µM
Hep3B
  IC50: > 300 µM

## COc1cccc(-c2nc(C)c(C(=O)Nc3ccc(SC)cc3)s2)c1 [2e, 2-(3-Methoxyphenyl)-4-methyl-N-(4-(methylthio)phenyl)thiazole-5-carboxamide]
B16F1
  IC50: > 300 µM
Human recombinant COX-2
  SI (selectivity index / selectivity ratio): 0.723
  IC50: 2.12 ± 1.48 µM
MCF-7
  IC50: 163 ± 2.88 µM
HeLa
  IC50: 223 ± 2.58 µM
COX-1
  IC50: 1.53 ± 0.92 µM
HepG2
  IC50: > 300 µM
COLO205
  IC50: > 300 µM
CaCo-2
  IC50: > 300 µM
[1]
  CC50 at 72 h: > 300 µM
Hep3B
  IC50: 202.1 ± 1.99 µM

## COc1cccc(-c2nc(C)c(C(=O)Nc3ccccc3)s2)c1 [2f, 2-(3-Methoxyphenyl)-4-methyl-N-phenylthiazole-5-carboxamide]
B16F1
  IC50: > 300 µM
Human recombinant COX-2
  SI (selectivity index / selectivity ratio): 0.630
  IC50: 3.26 ± 1.02 µM
MCF-7
  IC50: > 300 µM
HeLa
  IC50: > 300 µM
COX-1
  IC50: 2.06 ± 1.21 µM
HepG2
  IC50: > 300 µM
COLO205
  IC50: > 300 µM
CaCo-2
  IC50: > 300 µM
[1]
  CC50 at 72 h: > 300 µM
Hep3B
  IC50: > 300 µM

## COc1cccc(-c2nc(C)c(C(=O)Nc3cc(OC)ccc3OC)s2)c1 [2h, N-(2,5-Dimethoxyphenyl)-2-(3-methoxyphenyl)-4-methylthiazole-5-carboxamide]
B16F1
  IC50: > 300 µM
Human recombinant COX-2
  SI (selectivity index / selectivity ratio): 0.272
  IC50: 1.23 ± 0.85 µM
MCF-7
  IC50: > 300 µM
HeLa
  IC50: 250.8 ± 2.42 µM
COX-1
  IC50: 0.335 ± 0.19 µM
HepG2
  IC50: > 300 µM
COLO205
  IC50: > 300 µM
CaCo-2
  IC50: > 300 µM
[1]
  CC50 at 72 h: > 300 µM
Hep3B
  IC50: > 300 µM

## COc1cccc(-c2nc(C)c(C(=O)Nc3ccc(Oc4ccccc4OC)cc3)s2)c1 [2i, N-(4-(2-Methoxyphenoxy)phenyl)-2-(3-methoxyphenyl)-4-methylthiazole-5-carboxamide]
B16F1
  IC50: > 300 µM
Human recombinant COX-2
  SI (selectivity index / selectivity ratio): 0.651
  IC50: 3.24 ± 1.11 µM
MCF-7
  IC50: > 300 µM
HeLa
  IC50: > 300 µM
COX-1
  IC50: 2.11 ± 1.08 µM
HepG2
  IC50: > 300 µM
COLO205
  IC50: > 300 µM
CaCo-2
  IC50: > 300 µM
[1]
  CC50 at 72 h: > 300 µM
Hep3B
  IC50: > 300 µM

## COc1cccc(-c2nc(C)c(C(=O)Nc3cccc(C(F)(F)F)c3)s2)c1 [2j, 2-(3-Methoxyphenyl)-4-methyl-N-(3-(trifluoromethyl)phenyl)thiazole-5-carboxamide]
B16F1
  IC50: > 300 µM
Human recombinant COX-2
  SI (selectivity index / selectivity ratio): 1.507
  IC50: 0.957 ± 0.17 µM
MCF-7
  IC50: > 300 µM
HeLa
  IC50: > 300 µM
COX-1
  IC50: 1.44 ± 0.51 µM
HepG2
  IC50: > 300 µM
COLO205
  IC50: > 300 µM
CaCo-2
  IC50: > 300 µM
[1]
  CC50 at 72 h: > 300 µM
Hep3B
  IC50: 299.2 ± 2.05 µM

## O=c1[nH]cc(F)c(=O)[nH]1 [5-FU, reference compound]
Hek293t cells
  CC50: 4.06 ± 1.82 µM
LX-2 cells
  CC50: 8.45 ± 2.02 µM
